Source: ChEMBL document CHEMBL5154945, “Discovery and Optimization of Pyrrolopyrimidine Derivatives as Selective Disruptors of the Perinucleolar Compartment, a Marker of Tumor Progression toward Metastasis” (J Med Chem, 2022)
The source made the active and inactive calls. No cut-off for these calls is given here.

Tests used:
M14 = test: Anticancer activity against human M14 cells assessed as cell growth inhibition; assay type: functional, cell-based; conditions: dose 1-100 µM, DDE = dose-dependent effect
NCI-H322M = test: Anticancer activity against human NCI-H322M cells assessed as cell growth inhibition; assay type: functional, cell-based; conditions: dose 1-100 µM, DDE = dose-dependent effect
UACC-62 = test: Anticancer activity against human UACC-62 cells assessed as cell growth inhibition; assay type: functional, cell-based; conditions: dose 1-100 µM, DDE = dose-dependent effect
SNB-19 = test: Anticancer activity against human SNB-19 cells assessed as cell growth inhibition; assay type: functional, cell-based; conditions: dose 1-100 µM, DDE = dose-dependent effect
[1] = mouse, in vivo, ip, 50 mg/kg, 48 h
[2] = Cmax in female BALB/c mouse at 25 mg/kg, ip at 30 min by L-MS/MS analysis; assay type: ADME, organism-based; parameters: dose 25 mg/kg, time 30 min, route ip; conditions: in vivo, 0.5 h
Summary of the method: (§1)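 Fed female BALB/c mice, about 6–8 weeks old and 25–30 g, received a single IP dose of 5 or 25 mpk in NMP/PEG400/HP-β-CD aqueous vehicle (0.5 mg/mL for the 5 mpk dose). Three mice per time point were sampled up to 48 h by retro-orbital bleed under isoflurane into K2EDTA. Plasma was spun at 2000 g, 4 °C, frozen at -80 °C, and assayed by LC/MS/MS.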

A549 = test: Anticancer activity against human A549 cells assessed as cell growth inhibition; assay type: functional, cell-based; conditions: dose 1-100 µM, DDE = dose-dependent effect
CAKI-1 = test: Anticancer activity against human CAKI-1 cells assessed as cell growth inhibition; assay type: functional, cell-based; conditions: dose 1-100 µM, DDE = dose-dependent effect
RXF 393 = test: Anticancer activity against human RXF 393 cells assessed as cell growth inhibition; assay type: functional, cell-based; conditions: dose 1-100 µM, DDE = dose-dependent effect
[3] = target: Sodium-dependent serotonin transporter (Homo sapiens) (UniProt P31645); test: Binding affinity to SERT receptor (unknown origin) at 10000 nM by radioligand displacement assay relative to control
Sequence of Sodium-dependent serotonin transporter (Homo sapiens) (P31645 whole entry, looked up): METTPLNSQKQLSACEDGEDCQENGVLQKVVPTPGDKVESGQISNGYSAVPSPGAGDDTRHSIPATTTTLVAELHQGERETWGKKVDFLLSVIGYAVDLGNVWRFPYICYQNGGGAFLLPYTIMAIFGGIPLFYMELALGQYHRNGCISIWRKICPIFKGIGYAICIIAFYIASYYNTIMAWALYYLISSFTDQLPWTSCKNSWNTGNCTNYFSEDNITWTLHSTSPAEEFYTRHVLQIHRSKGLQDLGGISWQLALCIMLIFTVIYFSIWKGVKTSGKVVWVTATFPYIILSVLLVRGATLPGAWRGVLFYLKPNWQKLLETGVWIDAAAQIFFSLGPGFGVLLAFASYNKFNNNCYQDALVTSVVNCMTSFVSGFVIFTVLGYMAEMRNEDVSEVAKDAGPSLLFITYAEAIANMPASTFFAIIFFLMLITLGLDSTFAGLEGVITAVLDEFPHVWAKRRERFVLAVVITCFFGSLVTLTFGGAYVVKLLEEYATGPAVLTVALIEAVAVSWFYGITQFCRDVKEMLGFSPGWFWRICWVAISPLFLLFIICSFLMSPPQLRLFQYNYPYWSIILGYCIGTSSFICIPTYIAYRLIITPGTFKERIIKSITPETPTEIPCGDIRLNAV

[4] = target: Sodium-dependent noradrenaline transporter (Homo sapiens) (UniProt P23975); test: Binding affinity to NET receptor (unknown origin) at 10000 nM by radioligand displacement assay relative to control
Sequence of Sodium-dependent noradrenaline transporter (Homo sapiens) (P23975 whole entry): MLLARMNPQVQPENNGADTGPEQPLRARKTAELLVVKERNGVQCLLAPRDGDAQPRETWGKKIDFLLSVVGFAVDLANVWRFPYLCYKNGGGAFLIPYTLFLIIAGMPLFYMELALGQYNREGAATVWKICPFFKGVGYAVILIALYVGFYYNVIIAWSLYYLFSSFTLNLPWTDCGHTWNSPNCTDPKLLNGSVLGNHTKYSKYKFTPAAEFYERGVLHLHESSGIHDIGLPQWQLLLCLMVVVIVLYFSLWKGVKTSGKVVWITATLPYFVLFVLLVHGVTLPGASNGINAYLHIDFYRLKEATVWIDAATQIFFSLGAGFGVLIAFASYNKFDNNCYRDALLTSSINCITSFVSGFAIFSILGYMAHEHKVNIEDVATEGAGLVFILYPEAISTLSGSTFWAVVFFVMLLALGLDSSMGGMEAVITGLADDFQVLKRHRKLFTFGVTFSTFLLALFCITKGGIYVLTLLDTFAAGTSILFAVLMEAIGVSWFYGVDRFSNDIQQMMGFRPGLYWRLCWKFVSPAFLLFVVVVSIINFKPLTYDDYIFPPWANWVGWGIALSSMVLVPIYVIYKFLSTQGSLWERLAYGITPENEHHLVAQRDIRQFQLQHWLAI

[5] = Cmax in female BALB/c mouse at 5 mg/kg, ip at 30 min by LC-MS/MS analysis; assay type: ADME, organism-based; parameters: time 30 min, dose 5 mg/kg, route ip; conditions: in vivo, 0.5 h; summary of the method: as §1
SF-539 = test: Anticancer activity against human SF-539 cells assessed as cell growth inhibition; assay type: functional, cell-based; conditions: dose 1-100 µM, DDE = dose-dependent effect
in vitro = conditions: human, PC-3M cells expressing PTB/GFP fusion protein
[6] = AUC (0 to 48 hrs) in female BALB/c mouse at 5 mg/kg, ip at 48 hrs by LC-MS/MS analysis; assay type: ADME, organism-based; parameters: time 48 hrs, dose 5 mg/kg, route ip; conditions: in vivo
Summary of the method: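 Fed female BALB/c mice, about 6–8 weeks old and 25–30 g, received a single IP dose. The vehicle was 5-10% NMP + 20% PEG400 + 70-75% (25% HP-β-CD in water), with the drug at 2.5/0.5 mg/mL. Blood was taken by retro-orbital puncture under isoflurane into K2EDTA tubes, 3 mice per time point, over 48 h. Plasma was prepared at 2000 g, 5 min, 4 °C, and measured by LC/MS/MS.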

SNB-75 = test: Anticancer activity against human SNB-75 cells assessed as cell growth inhibition; assay type: functional, cell-based; conditions: dose 1-100 µM, DDE = dose-dependent effect
BT-549 = test: Anticancer activity against human BT-549 cells assessed as cell growth inhibition; assay type: functional, cell-based; conditions: dose 1-100 µM, DDE = dose-dependent effect
[7] = target: Beta-3 adrenergic receptor (Homo sapiens) (UniProt P13945); test: Binding affinity to beta3 receptor (unknown origin) at 10000 nM by radioligand displacement assay relative to control
Sequence of Beta-3 adrenergic receptor (Homo sapiens) (P13945 whole entry, looked up): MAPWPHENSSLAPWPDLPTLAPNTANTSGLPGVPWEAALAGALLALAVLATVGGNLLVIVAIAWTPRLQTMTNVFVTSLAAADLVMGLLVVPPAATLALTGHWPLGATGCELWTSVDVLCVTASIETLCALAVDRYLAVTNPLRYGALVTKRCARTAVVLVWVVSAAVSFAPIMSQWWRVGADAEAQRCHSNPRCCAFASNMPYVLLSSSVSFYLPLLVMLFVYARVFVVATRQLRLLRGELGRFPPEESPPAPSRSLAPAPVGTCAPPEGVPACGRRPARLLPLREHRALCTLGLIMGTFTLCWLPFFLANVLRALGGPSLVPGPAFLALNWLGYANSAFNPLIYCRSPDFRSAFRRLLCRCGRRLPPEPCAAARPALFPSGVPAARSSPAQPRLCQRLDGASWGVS

HL-60(TB) = test: Anticancer activity against human HL-60(TB) cells assessed as cell growth inhibition; assay type: functional, cell-based; conditions: dose 1-100 µM, DDE = dose-dependent effect
[8] = target: Muscarinic acetylcholine receptor M2 (Homo sapiens) (UniProt P08172); test: Binding affinity to M2 receptor (unknown origin) at 10000 nM by radioligand displacement assay relative to control
[9] = target: 5-hydroxytryptamine receptor 2A (Homo sapiens) (UniProt P28223); test: Binding affinity to 5-HT2A receptor (unknown origin) at 10000 nM by radioligand displacement assay relative to control
Sequence of 5-hydroxytryptamine receptor 2A (Homo sapiens) (P28223 whole entry): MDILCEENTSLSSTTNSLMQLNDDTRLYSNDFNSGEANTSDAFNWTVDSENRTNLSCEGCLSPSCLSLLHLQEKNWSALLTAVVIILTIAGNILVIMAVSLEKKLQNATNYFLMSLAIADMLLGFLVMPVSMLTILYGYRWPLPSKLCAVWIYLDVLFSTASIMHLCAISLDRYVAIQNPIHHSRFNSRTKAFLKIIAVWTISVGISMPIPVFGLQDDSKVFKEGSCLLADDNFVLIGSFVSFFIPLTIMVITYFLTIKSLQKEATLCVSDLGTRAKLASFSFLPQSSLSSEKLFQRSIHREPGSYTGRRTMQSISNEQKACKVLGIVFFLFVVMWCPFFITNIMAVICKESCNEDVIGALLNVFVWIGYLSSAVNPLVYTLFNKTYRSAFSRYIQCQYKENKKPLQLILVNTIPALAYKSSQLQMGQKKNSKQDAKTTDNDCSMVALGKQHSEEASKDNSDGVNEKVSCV

CCRF-CEM = test: Anticancer activity against human CCRF-CEM cells assessed as cell growth inhibition; assay type: functional, cell-based; conditions: dose 1-100 µM, DDE = dose-dependent effect
786-0 = test: Anticancer activity against human 786-0 cells assessed as cell growth inhibition; assay type: functional, cell-based; conditions: dose 1-100 µM, DDE = dose-dependent effect
HCC 2998 = test: Anticancer activity against human HCC 2998 cells assessed as cell growth inhibition; assay type: functional, cell-based; conditions: dose 1-100 µM, DDE = dose-dependent effect
Histamine H1 receptor = Histamine H1 receptor (Homo sapiens, UniProt P35367); test: Binding affinity to H1 receptor (unknown origin) by radioligand displacement assay
Sequence of Histamine H1 receptor (P35367 whole entry): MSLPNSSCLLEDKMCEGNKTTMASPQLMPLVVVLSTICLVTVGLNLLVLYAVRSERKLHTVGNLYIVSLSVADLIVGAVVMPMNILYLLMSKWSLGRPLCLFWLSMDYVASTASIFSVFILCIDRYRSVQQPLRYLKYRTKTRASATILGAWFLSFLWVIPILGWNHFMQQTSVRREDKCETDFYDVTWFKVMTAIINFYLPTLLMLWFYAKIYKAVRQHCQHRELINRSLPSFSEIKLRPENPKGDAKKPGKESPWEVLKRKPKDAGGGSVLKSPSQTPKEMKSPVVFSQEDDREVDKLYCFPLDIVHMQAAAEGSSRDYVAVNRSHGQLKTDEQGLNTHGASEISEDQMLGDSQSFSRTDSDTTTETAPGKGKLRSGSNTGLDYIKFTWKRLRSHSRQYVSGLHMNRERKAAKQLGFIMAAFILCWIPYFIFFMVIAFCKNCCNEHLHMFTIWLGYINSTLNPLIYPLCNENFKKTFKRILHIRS

[10] = target: D(1A) dopamine receptor (Homo sapiens) (UniProt P21728); test: Binding affinity to D1 receptor (unknown origin) at 10000 nM by radioligand displacement assay relative to control
Sequence of D(1A) dopamine receptor (Homo sapiens) (P21728 whole entry): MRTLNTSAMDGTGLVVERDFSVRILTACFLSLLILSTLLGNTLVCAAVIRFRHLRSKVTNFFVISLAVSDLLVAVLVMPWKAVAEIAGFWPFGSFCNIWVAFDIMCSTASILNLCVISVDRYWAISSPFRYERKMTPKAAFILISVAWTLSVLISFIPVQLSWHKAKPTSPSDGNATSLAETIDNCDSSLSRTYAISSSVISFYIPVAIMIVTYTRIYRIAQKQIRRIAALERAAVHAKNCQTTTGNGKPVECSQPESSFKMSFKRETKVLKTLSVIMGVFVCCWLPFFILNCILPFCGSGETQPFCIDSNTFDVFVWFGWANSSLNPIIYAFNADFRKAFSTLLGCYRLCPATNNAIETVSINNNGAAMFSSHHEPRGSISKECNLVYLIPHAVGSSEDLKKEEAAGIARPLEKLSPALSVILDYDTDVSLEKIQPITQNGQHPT

U-251 = test: Anticancer activity against human U-251 cells assessed as cell growth inhibition; assay type: functional, cell-based; conditions: dose 1-100 µM, DDE = dose-dependent effect
[11] = Tmax in female BALB/c mouse at 25 mg/kg, ip and measured upto 48 hrs by LC-MS/MS analysis; assay type: ADME, organism-based; conditions: in vivo; summary of the method: as §1
NCI-H23 = test: Anticancer activity against human NCI-H23 cells assessed as cell growth inhibition; assay type: functional, cell-based; conditions: dose 1-100 µM, DDE = dose-dependent effect
SN12C = test: Anticancer activity against human SN12C cells assessed as cell growth inhibition; assay type: functional, cell-based; conditions: dose 1-100 µM, DDE = dose-dependent effect
EKVX = test: Anticancer activity against human EKVX cells assessed as cell growth inhibition; assay type: functional, cell-based; conditions: dose 1-100 µM, DDE = dose-dependent effect
Hs-578T = test: Anticancer activity against human Hs-578T cells assessed as cell growth inhibition; assay type: functional, cell-based; conditions: dose 1-100 µM, DDE = dose-dependent effect
PC-3M [12] = test: Antiproliferative activity against human PC-3M cells expressing PTB/GFP fusion protein assessed as disruption of RNA synthesis marker NOPP140 at 1 uM measured after 1 hr by DAPI staining based immunofluorescence microscopy; assay type: functional, cell-based
Summary of the method: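 50,000 PC3M cells on chamber slides were treated with 1 μM compound for 1 h at 37 °C, then fixed in 4% paraformaldehyde for 15 min, permeabilized with 0.3% Triton X-100 and blocked in 3% BSA. Primary antibodies were anti-RPA194 (1:200) and anti-NOPP140 (1:100), overnight at 4 °C, followed by secondary antibodies and DAPI mounting. Confocal images at 63×, three images of about 200 cells per group; counts of bright objects were normalized to DAPI-stained nuclei.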

T47D = test: Anticancer activity against human T47D cells assessed as cell growth inhibition; assay type: functional, cell-based; conditions: dose 1-100 µM, DDE = dose-dependent effect
[13] = target: Beta-1 adrenergic receptor (Homo sapiens) (UniProt P08588); test: Binding affinity to beta1 receptor (unknown origin) at 10000 nM by radioligand displacement assay relative to control
Sequence of Beta-1 adrenergic receptor (Homo sapiens) (P08588 whole entry, looked up): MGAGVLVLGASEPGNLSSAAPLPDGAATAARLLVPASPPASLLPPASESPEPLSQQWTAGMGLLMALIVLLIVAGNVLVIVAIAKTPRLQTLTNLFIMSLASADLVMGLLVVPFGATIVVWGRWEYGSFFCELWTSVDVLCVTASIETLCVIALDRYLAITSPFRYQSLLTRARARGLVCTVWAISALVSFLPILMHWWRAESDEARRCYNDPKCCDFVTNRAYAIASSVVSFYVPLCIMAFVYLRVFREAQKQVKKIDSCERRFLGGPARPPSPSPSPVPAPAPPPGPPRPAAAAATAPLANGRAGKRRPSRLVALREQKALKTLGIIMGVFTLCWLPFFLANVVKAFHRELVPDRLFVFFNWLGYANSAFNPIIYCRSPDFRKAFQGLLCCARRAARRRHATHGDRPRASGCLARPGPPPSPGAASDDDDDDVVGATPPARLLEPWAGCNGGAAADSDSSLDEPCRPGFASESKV

[14] = target: Alpha-1D adrenergic receptor (Homo sapiens, UniProt P25100); test: Binding affinity to alpha1D receptor (unknown origin) by radioligand displacement assay
Sequence of Alpha-1D adrenergic receptor (P25100 whole entry): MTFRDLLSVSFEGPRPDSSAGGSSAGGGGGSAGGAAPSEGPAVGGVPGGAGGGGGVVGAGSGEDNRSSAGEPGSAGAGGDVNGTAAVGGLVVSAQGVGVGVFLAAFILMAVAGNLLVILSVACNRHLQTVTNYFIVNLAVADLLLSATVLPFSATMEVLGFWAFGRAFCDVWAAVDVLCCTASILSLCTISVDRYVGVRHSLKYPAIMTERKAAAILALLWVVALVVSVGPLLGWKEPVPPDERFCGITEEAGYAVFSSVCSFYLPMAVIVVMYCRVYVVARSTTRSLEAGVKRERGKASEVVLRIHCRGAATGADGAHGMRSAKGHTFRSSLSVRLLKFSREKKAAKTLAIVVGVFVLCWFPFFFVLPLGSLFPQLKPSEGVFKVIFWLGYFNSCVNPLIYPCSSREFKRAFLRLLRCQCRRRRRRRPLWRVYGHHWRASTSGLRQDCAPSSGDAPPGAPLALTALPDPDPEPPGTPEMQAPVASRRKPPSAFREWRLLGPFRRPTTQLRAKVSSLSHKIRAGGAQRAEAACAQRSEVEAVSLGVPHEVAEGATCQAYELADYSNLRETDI

[15] = target: 5-hydroxytryptamine receptor 1D (Homo sapiens) (UniProt P28221); test: Binding affinity to 5-HT1D receptor (unknown origin) at 10000 nM by radioligand displacement assay relative to control
Sequence of 5-hydroxytryptamine receptor 1D (Homo sapiens) (P28221 whole entry): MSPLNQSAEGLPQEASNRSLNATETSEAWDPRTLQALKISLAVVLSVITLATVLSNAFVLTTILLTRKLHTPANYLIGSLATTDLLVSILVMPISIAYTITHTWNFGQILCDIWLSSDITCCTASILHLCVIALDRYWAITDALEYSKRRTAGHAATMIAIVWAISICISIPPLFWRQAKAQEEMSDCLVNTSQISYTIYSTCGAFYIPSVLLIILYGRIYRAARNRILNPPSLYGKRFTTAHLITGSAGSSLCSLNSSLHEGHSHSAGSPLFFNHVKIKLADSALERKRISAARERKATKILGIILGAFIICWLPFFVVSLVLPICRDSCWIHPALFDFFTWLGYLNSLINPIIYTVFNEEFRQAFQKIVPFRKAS

[16] = target: Alpha-2C adrenergic receptor (Homo sapiens, UniProt P18825); test: Binding affinity to alpha2C receptor (unknown origin) by radioligand displacement assay
Sequence of Alpha-2C adrenergic receptor (P18825 whole entry, the tested form may be a part): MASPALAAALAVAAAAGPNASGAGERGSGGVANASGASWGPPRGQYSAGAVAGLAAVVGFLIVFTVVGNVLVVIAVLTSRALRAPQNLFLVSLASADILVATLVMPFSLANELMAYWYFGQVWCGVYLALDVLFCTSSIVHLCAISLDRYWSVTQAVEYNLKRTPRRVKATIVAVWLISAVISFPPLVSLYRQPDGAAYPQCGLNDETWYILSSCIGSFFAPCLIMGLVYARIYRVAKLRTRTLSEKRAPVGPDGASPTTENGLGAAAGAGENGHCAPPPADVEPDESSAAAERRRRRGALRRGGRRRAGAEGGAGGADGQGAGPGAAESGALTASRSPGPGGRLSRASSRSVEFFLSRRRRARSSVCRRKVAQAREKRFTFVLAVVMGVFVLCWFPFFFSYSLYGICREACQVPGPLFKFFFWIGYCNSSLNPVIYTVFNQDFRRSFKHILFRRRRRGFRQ

PC-3M [17] = test: Cytotoxicity against human PC-3M cells expressing PTB/GFP fusion protein assessed as reduction in ATP level at 20 uM and measured after 24 to 48 hrs by ATPlite luminescence assay; assay type: toxicity, cell-based; conditions: time 24-48 hrs

With `N=c1c2c(-c3ccccc3)c(-c3ccccc3)n(Cc3ccccc3)c2ncn1[C@H]1CC[C@H](O)CC1` [ML-246] as the compound, how does the Activity (M14) read?
Its Activity is “Dde”.

And the Activity (NCI-H322M)?
Its Activity is “Dde”.

And the Activity (UACC-62)?
Its Activity is “Dde”.

What about the Activity (SNB-19) of the same compound?
The Activity was “Dde”.

What about the “beta t1/2” value [1] of the same compound?
The value was 16.4 min.

And the Cmax [2]?
The Cmax was 6.17 µM.

What about the Activity (A549) of the same compound?
The Activity was “Dde”.

What about the Activity (CAKI-1) of the same compound?
Its Activity is “Dde”.

And the Activity (RXF 393)?
Its Activity is “Dde”.

And the Activity [3]?
The Activity was less than 50%.

And the Activity [4]?
Its Activity is less than 50%.

What about the Cmax [5] of the same compound?
Its Cmax is 910 nM.

And the Activity (SF-539)?
Its Activity is “Dde”.

And the selectivity ratio (in vitro)?
The selectivity ratio was 38.3.

What about the AUC [6] of the same compound?
The AUC was 6.08 µM·h.

And the Activity (SNB-75)?
Its Activity is “Dde”.

What about the Activity (BT-549) of the same compound?
The Activity was “Dde”.

And the Activity [7]?
Its Activity is less than 50%.

What about the Activity (HL-60(TB)) of the same compound?
The Activity was “Dde”.

What about the Activity [8] of the same compound?
Its Activity is less than 50%.

What about the Activity [9] of the same compound?
Its Activity is less than 50%.

And the Activity (CCRF-CEM)?
Its Activity is “Dde”.

What about the Activity (786-0) of the same compound?
Its Activity is “Dde”.

What about the Activity (HCC 2998) of the same compound?
The Activity was “Dde”.

And the Ki (Histamine H1 receptor)?
Its Ki is 3.56 µM.

What about the Activity [10] of the same compound?
Its Activity is less than 50%.

What about the Activity (U-251) of the same compound?
Its Activity is “Dde”.

What about the Tmax [11] of the same compound?
The Tmax was 30 min.

What about the Activity (NCI-H23) of the same compound?
The Activity was “Dde”.

And the Activity (SN12C)?
The Activity was “Dde”.

And the Activity (EKVX)?
Its Activity is “Dde”.

What about the Activity (Hs-578T) of the same compound?
Its Activity is “Dde”.

And the Activity (PC-3M [12])?
The Activity was “Active”.

What about the Activity (T47D) of the same compound?
The Activity was “Dde”.

What about the Activity [13] of the same compound?
Its Activity is less than 50%.

And the Ki [14]?
Its Ki is 3.26 µM.

What about the Activity [15] of the same compound?
Its Activity is less than 50%.

What about the Ki [16] of the same compound?
The Ki was 1210 nM.

What about the Activity (PC-3M [17]) of the same compound?
The Activity was “Toxic”.
